Measured values: ChEMBL document CHEMBL1127789, “Synthesis, NMDA receptor antagonist activity, and anticonvulsant action of 1-aminocyclobutanecarboxylic acid derivatives” (1994)
Calls of active or inactive are those of the source. The rule behind the calls is not given here.

How the values were obtained:
[1] = Equipotent molar ratio relative to D-AP5 (1.0) on neonatal rat motoneurones.; type: functional
[2] = Equipotent molar ratio relative to D-AP5 (1.0) on neonatal rat motoneurones; type: functional
In short: (§1)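 Isolated neonatal rat spinal cord in vitro, recording from motoneurones. Antagonist potency is given as an equipotent molar ratio against D-AP5, with D-AP5 set to 1.0.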

[3] = Equipotent molar ratio relative to D-AP5 (1.0) on neonatal rat motoneurones.; inactive; type: functional; in short: as §1
[4] = (§2) Tested for anticonvulsant activity following intracerebroventricular administration against sound-induced clonic convulsions in DBA/2 mice.; type: functional, Mus musculus
In short: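 Intracerebroventricular injection in DBA/2 mice, 7–11 mice per compound, several doses per compound. Read-out is protection against sound-induced (audiogenic) clonic seizures. Values carry 95% confidence limits. Overt behaviour (ataxia) and rectal temperature were also noted.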

[5] = tested on: Mus musculus; assay: as §2; type: functional
In short: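 Intracerebroventricular dosing in DBA/2 mice at several doses, 7–11 mice per drug. Mice were exposed to sound, and protection against clonic (audiogenic) seizures was scored. Values were derived from dose–response data with 95% confidence limits. Overt behaviour (ataxia) and rectal temperature were also monitored.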

Compound | Ratio [1] | other results
N[C@]1(C(=O)O)C[C@@H](C(=O)CP(=O)(O)O)C1 | 4.2 | –
NC1(C(=O)O)CC([C@@H](O)CP(=O)(O)O)C1 (some centres undefined) | 0.39 | –
N[C@]1(C(=O)O)C[C@H](CCC(=O)O)C1 | – | Ratio [2]: 1.8
N[C@]1(C(=O)O)C[C@@](C(=O)O)(C2CC2C(=O)O)C1 (some centres undefined) | – | Ratio [3]: inactive
O=C(O)C1CN(CCCP(=O)(O)O)CCN1 (racemic) | 0.2 | –
N[C@]1(C(=O)O)C[C@@H](CCC(=O)O)C1 | – | Ratio [2]: 7.9
N[C@]1(C(=O)O)C[C@@H](CCP(=O)(O)O)C1 | 1.1 | –
NC1(C(=O)O)CC([C@H](O)CP(=O)(O)O)C1 (some centres undefined) | 1 | –
N[C@]1(C(=O)O)C[C@H](CCP(=O)(O)O)C1 | 0.32 | –
N[C@]1(C(=O)O)C[C@](C(=O)O)(C2CC2C(=O)O)C1 (some centres undefined) | 0.28 | ED50 [4]: 0.36 nmol; ED50 [5]: 0.089 µg
N[C@]1(C(=O)O)C[C@H](C(=O)CP(=O)(O)O)C1 | 0.33 | –
N[C@@H](CCCP(=O)(O)O)C(=O)O | – | Ratio [2]: 1
